Test [1] relates to Staphylococcus aureus. Briefly: Potency index, ratio of MIC of norfloxacin to MIC of compound for antibacterial activity against Methicillin-resistant Staphylococcus aureus CCARM 3167 assessed as reduction in bacterial cell growth incubated for 24 hrs by ELISA. Format: functional.
Test [2] deals with Escherichia coli. The test can be described thus: Antibacterial activity against Escherichia coli 1924 assessed as reduction in bacterial cell growth incubated for 24 hrs by ELISA. The format is functional. The note with it: Escherichia coli, 1924, 24 h. A digest of the protocol: (§1)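 MIC determined by serial dilution in 96-well microtiter plates. Strains used were E. coli 1924 and P. aeruginosa 2742 (Gram-negative), S. mutans 3289 (Gram-positive) and the fungus C. albicans 7535. Gatifloxacin, moxifloxacin, norfloxacin and oxacillin served as antibacterial reference agents, and fluconazole as the antifungal reference.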

The subject of test [3] is Staphylococcus aureus. The test can be described thus: Potency index, ratio of MIC of oxacillin to MIC of compound for antibacterial activity against Methicillin-resistant Staphylococcus aureus CCARM 3167 assessed as reduction in bacterial cell growth incubated for 24 hrs by ELISA. The format is functional.
Test [4] deals with Staphylococcus aureus. The test can be described thus: Antibacterial activity against Staphylococcus aureus RN4220 assessed as reduction in bacterial cell growth incubated for 24 hrs by ELISA. The format is functional. As to conditions: RN4220, 24 h. A digest of the protocol: (§2)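 MICs determined by serial dilution in 96-well microtiter plates. The strain panel included Gram-positive S. aureus strains and multidrug-resistant clinical isolates. Gatifloxacin, moxifloxacin, norfloxacin and oxacillin served as antibacterial positive controls.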

Test [5] relates to Staphylococcus aureus. Briefly: Antibacterial activity against Quinolone-resistant Staphylococcus aureus CCARM 3519 assessed as reduction in bacterial cell growth incubated for 24 hrs by ELISA. Format: functional. As to conditions: CCARM 3519, 24 h. A digest of the protocol:
as §2

The test system of test [6] is Staphylococcus aureus. Briefly: Potency index, ratio of MIC of oxacillin to MIC of compound for antibacterial activity against Methicillin-resistant Staphylococcus aureus CCARM 3506 assessed as reduction in bacterial cell growth incubated for 24 hrs by ELISA. Format: functional.
Test [7] concerns Staphylococcus aureus. Briefly: Antibacterial activity against Methicillin-resistant Staphylococcus aureus CCARM 3506 assessed as reduction in bacterial cell growth incubated for 24 hrs by ELISA. The format is functional. The note with it: CCARM 3506, 24 h. In short, it runs like this: as §2
A further test deals with Candida albicans. The test can be described thus: Antifungal activity against Candida albicans 7535 assessed as reduction in bacterial cell growth incubated for 24 hrs by ELISA. Format: functional. As to conditions: Candida albicans, 7535, 24 h. In short, it runs like this: as §1
Test [8] concerns the target T1, Tyrosine-protein phosphatase non-receptor type 1 (Homo sapiens, UniProt P18031).
T1 sequence (P18031 whole entry): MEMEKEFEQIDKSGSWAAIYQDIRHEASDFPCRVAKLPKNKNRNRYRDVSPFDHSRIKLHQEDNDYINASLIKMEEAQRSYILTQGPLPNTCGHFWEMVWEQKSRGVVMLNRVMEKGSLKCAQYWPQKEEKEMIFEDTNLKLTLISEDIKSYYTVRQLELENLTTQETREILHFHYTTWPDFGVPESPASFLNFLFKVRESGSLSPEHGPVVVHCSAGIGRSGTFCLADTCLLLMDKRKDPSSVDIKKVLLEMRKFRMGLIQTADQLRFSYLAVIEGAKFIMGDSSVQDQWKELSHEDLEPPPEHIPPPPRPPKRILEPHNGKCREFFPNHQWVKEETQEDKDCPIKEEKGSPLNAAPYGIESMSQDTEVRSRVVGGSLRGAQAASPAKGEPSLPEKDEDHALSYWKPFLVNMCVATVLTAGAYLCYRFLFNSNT
Briefly: Inhibition of human recombinant GST-tagged PTP1B expressed in Escherichia coli BL21 (DE3) using pNPP as substrate measured for 2 mins by colorimetric analysis.

For the next test, the system named is Pseudomonas aeruginosa. Briefly: Antibacterial activity against Pseudomonas aeruginosa 2742 assessed as reduction in bacterial cell growth incubated for 24 hrs by ELISA. The format is functional. As to conditions: Pseudomonas aeruginosa, 2742, 24 h. In short, it runs like this:
as §1

In test [9] the test system is Staphylococcus aureus. The test can be described thus: Antibacterial activity against Quinolone-resistant Staphylococcus aureus CCARM 3505 assessed as reduction in bacterial cell growth incubated for 24 hrs by ELISA. The format is functional. As to conditions: CCARM 3505, 24 h. A digest of the protocol:
as §2

For test [10], the system named is Staphylococcus aureus. Briefly: Antibacterial activity against Staphylococcus aureus KCTC503 assessed as reduction in bacterial cell growth incubated for 24 hrs by ELISA. The note with it: KCTC503, 24 h. The format is functional. In short, it runs like this:
as §2

Test [11] has as its system Staphylococcus aureus. The test can be described thus: Antibacterial activity against Staphylococcus aureus KCTC209 assessed as reduction in bacterial cell growth incubated for 24 hrs by ELISA. Format: functional. As to conditions: KCTC209, 24 h. In short, it runs like this: as §2
The test system of test [12] is Staphylococcus aureus. The test can be described thus: Antibacterial activity against Methicillin-resistant Staphylococcus aureus CCARM 3167 assessed as reduction in bacterial cell growth incubated for 24 hrs by ELISA. The format is functional. As to conditions: CCARM 3167, 24 h. A digest of the protocol: as §2
Another test deals with Streptococcus mutans. The test can be described thus: Antibacterial activity against Streptococcus mutans KCTC3289 assessed as reduction in bacterial cell growth incubated for 24 hrs by ELISA. The note with it: KCTC3289, 24 h. Format: functional. A digest of the protocol:
as §1

Test [13] has as its system Staphylococcus aureus. The test can be described thus: Potency index, ratio of MIC of norfloxacin to MIC of compound for antibacterial activity against Methicillin-resistant Staphylococcus aureus CCARM 3506 assessed as reduction in bacterial cell growth incubated for 24 hrs by ELISA. The format is functional.
Test [14] has as its system Staphylococcus aureus. Briefly: Potency index, ratio of MIC of gatifloxacin to MIC of compound for antibacterial activity against Staphylococcus aureus KCTC503 assessed as reduction in bacterial cell growth incubated for 24 hrs by ELISA. Format: functional.
The subject of test [15] is Escherichia coli. The test can be described thus: Potency index, ratio of MIC of moxifloxacin to MIC of compound for antibacterial activity against Escherichia coli 1924 assessed as reduction in bacterial cell growth incubated for 24 hrs by ELISA. Format: functional.
In test [16] the test system is Escherichia coli. The test can be described thus: Potency index, ratio of MIC of gatifloxacin to MIC of compound for antibacterial activity against Escherichia coli 1924 assessed as reduction in bacterial cell growth incubated for 24 hrs by ELISA. Format: functional.

≈ marks a conversion by molar mass, not a printed value.

Turning to `COc1cc(/C=C2\SC(=S)N(C(Cc3c[nH]c4ccccc34)C(=O)O)C2=O)ccc1OCc1ccc(Cl)cc1Cl` (centres undefined), the Ratio in the test on Staphylococcus aureus [1] is listed as 4; in the test with Staphylococcus aureus [3], 64; with Staphylococcus aureus [6] it was 64; with Staphylococcus aureus [13], 4. For the same compound, the MIC with Escherichia coli [2] is 2 µg/mL (≈ 3.26 µM); in the test on Staphylococcus aureus [4] it was 2 µg/mL (≈ 3.26 µM); in the test with Staphylococcus aureus [5], 2 µg/mL (≈ 3.26 µM); in the test on Staphylococcus aureus [7], 2 µg/mL (≈ 3.26 µM); with Candida albicans it was greater than 64 µg/mL; in the test on Pseudomonas aeruginosa it was greater than 64 µg/mL. For the same compound, the MIC with Staphylococcus aureus [9], in the test on Staphylococcus aureus [10], with Staphylococcus aureus [11], with Staphylococcus aureus [12] and in the test with Streptococcus mutans was 2 µg/mL (≈ 3.26 µM) in each case. The half-maximal inhibitory concentration (IC50) in [8] worked out at 700 nM.

Take `O=C(O)C(Cc1c[nH]c2ccccc12)N1C(=O)/C(=C/c2ccc3cc(OCc4ccc(Cl)cc4)ccc3c2)SC1=S` (centres undefined): the Ratio came to 4 with Staphylococcus aureus [1], 64 in the test on Staphylococcus aureus [3], 64 in the test on Staphylococcus aureus [6] and 4 in the test on Staphylococcus aureus [13]. The MIC in the test on Escherichia coli [2] was 2 µg/mL (≈ 3.34 µM); in the test with Staphylococcus aureus [4], 2 µg/mL (≈ 3.34 µM); in the test with Staphylococcus aureus [5], 4 µg/mL (≈ 6.68 µM); with Staphylococcus aureus [7] it was 2 µg/mL (≈ 3.34 µM); in the test on Candida albicans, greater than 64 µg/mL; in the test on Pseudomonas aeruginosa, greater than 64 µg/mL. The MIC in the test with Staphylococcus aureus [9], in the test on Staphylococcus aureus [12] and with Streptococcus mutans was 2 µg/mL (≈ 3.34 µM) each time. For the same compound, the IC50 in test [8] worked out at 720 nM.

On to `O=C(O)C(Cc1c[nH]c2ccccc12)N1C(=O)/C(=C/c2ccc(OCc3ccc(Br)cc3)cc2)SC1=S` (centres undefined), for which the Ratio in the test on Staphylococcus aureus [1] was 4; in the test with Staphylococcus aureus [3], 64; in the test on Staphylococcus aureus [6] it was 64; in the test on Staphylococcus aureus [14], 2; in the test with Escherichia coli [15] it was 2; in the test with Escherichia coli [16] it was 2. For the same compound, the Ratio with Staphylococcus aureus [13] was determined as 4. Moreover, the MIC in the test with Escherichia coli [2] is 1 µg/mL (≈ 1.68 µM); in the test on Staphylococcus aureus [4] it was 1 µg/mL (≈ 1.68 µM); in the test with Staphylococcus aureus [5], 2 µg/mL (≈ 3.37 µM); in the test on Staphylococcus aureus [7], 2 µg/mL (≈ 3.37 µM); in the test on Candida albicans it was greater than 64 µg/mL; in the test on Pseudomonas aeruginosa it was greater than 64 µg/mL. The MIC in the test with Staphylococcus aureus [9] amounted to 2 µg/mL (≈ 3.37 µM); in the test on Staphylococcus aureus [10], 2 µg/mL (≈ 3.37 µM); in the test with Staphylococcus aureus [11], 4 µg/mL (≈ 6.74 µM); in the test on Staphylococcus aureus [12], 2 µg/mL (≈ 3.37 µM); in the test with Streptococcus mutans it was 1 µg/mL (≈ 1.68 µM). Besides, the IC50 in test [8] is 2600 nM.

The record behind these values is ChEMBL document CHEMBL4346701, “Synthesis and biological evaluation of tryptophan-derived rhodanine derivatives as PTP1B inhibitors and anti-bacterial agents” (Eur J Med Chem, 2019).
